{"data": "Published values from different studies", "CA12": "Carbonic anhydrase 12 (CA12, Homo sapiens, UniProt O43570)", "DRD3": "D(3) dopamine receptor (DRD3, Homo sapiens, UniProt P35462)", "SLC6A3": "Sodium-dependent dopamine transporter (SLC6A3, Homo sapiens, UniProt Q01959)", "CASP3": "Caspase-3 (CASP3, Homo sapiens, UniProt P42574)"}
{"Compound": "NS(=O)(=O)c1ccc(-n2nccc2-c2ccc(N3CCCCC3)cc2)cc1", "target": "CA12", "assay": "enzyme activity, inhibitor, stopped-flow", "Ki": "0.298 µM"}
{"Compound": "O=C1c2ccccc2CCCN1CCCCN1CCN(c2ccccn2)CC1", "target": "DRD3", "assay": "ligand displacement, radioligand", "Ki": "0.003 µM"}
{"Compound": "CCN(CC)c1ccc(C2Nc3ccc(C(=O)c4ccccc4)cc3NC3=C2C(=O)CC(C)(C)C3)cc1 (stereo not shown)", "target": "SLC6A3", "assay": "cell-free assay, radioligand", "Ki": "> 10 µM"}
{"Compound": "CN(CC[C@@H]1C[C@H]1CNC(=O)c1cc2ccccc2[nH]1)[C@@H]1Cc2cccc3[nH]c(=O)n(c23)C1", "target": "DRD3", "assay": "ligand displacement, radioligand", "conditions": "cell membranes", "Ki": "0.398 µM"}
{"Compound": "NS(=O)(=O)c1ccc(-n2nccc2-c2ccc(N3CCOCC3)cc2)cc1", "target": "CA12", "assay": "enzyme activity, inhibitor, stopped-flow", "Ki": "0.344 µM"}
{"Compound": "CCCCN1CCC(COC(=O)c2ccc(N)c(OCF)c2)CC1", "target": "SLC6A3", "assay": "cell-free assay, radioligand", "Ki": "> 10 µM"}
{"Compound": "CC1(C)C=Cc2c(cc3oc(-c4ccccc4)c(O)c(=O)c3c2O)O1", "target": "Peroxisome proliferator-activated receptor gamma (PPARG, Homo sapiens, UniProt P37231)", "assay": "cell-free assay, TR-FRET", "Ki": "3.2 µM"}
{"Compound": "CC(C)c1nc2cc(OCCCCN3CCN(c4cccc5c4OCCO5)CC3)ccc2s1", "target": "SLC6A3", "assay": "ligand displacement, radioligand", "Ki": "2.5 µM"}
{"Compound": "CC/C(=C(/c1ccc(O)cc1)c1ccc(OCCN)cc1)c1ccc(O)cc1", "target": "Aromatase (CYP19A1, Homo sapiens, UniProt P11511)", "assay": "enzyme activity, inhibitor, fluorescence", "Ki": "0.02 µM"}
{"Compound": "CC(=O)N[C@@H](CCCCNC(=O)CSCCNC(=O)CCNC(=O)[C@H](O)C(C)(C)COP(=O)(O)OP(=O)(O)OC[C@H]1O[C@@H](n2cnc3c(N)ncnc32)[C@H](O)[C@@H]1OP(=O)(O)O)C(N)=O", "target": "Histone acetyltransferase type B catalytic subunit (Homo sapiens, UniProt O14929)", "assay": "enzyme activity, inhibitor, radiometric", "Ki": "74.8 µM"}
{"Compound": "COc1cccc(CCC2=NCCN2CCc2ccccc2)c1", "target": "DRD3", "assay": "ligand displacement, radioligand", "Ki": "> 10 µM"}
{"Compound": "O=c1c(O)c(-c2ccc(O)c(O)c2)oc2cc(O)cc(O)c12", "target": "CASP3", "assay": "enzyme activity, inhibitor, fluorescence", "Ki": "96.4 µM"}
{"Compound": "CN(CCCCNC(=O)c1ccc2scnc2c1)[C@@H]1Cc2cccc3[nH]c(=O)n(c23)C1", "target": "DRD3", "assay": "ligand displacement, radioligand", "conditions": "cell membranes", "Ki": "0.427 µM"}
{"Compound": "Cc1nc2cc(OCCCCN3CCN(c4cccc(Cl)c4Cl)CC3)ccc2s1", "target": "SLC6A3", "assay": "ligand displacement, radioligand", "Ki": "0.69 µM"}
{"Compound": "CN(CCCCNC(=O)c1cc2ccccc2[nH]1)[C@@H]1Cc2cccc3[nH]c(=O)n(c23)C1", "target": "DRD3", "assay": "ligand displacement, radioligand", "conditions": "cell membranes", "Ki": "0.0827 µM"}
{"Compound": "O=C1CSC(=S)N1NC(=S)SSC(=S)NN1C(=O)CSC1=S", "target": "Tyrosine-protein phosphatase non-receptor type 22 (PTPN22, Homo sapiens, UniProt Q9Y2R2)", "assay": "enzyme activity, inhibitor, fluorescence", "Ki": "1.1 µM"}
{"Compound": "O=c1c(O)c(-c2cc(O)c(O)c(O)c2)oc2cc(O)cc(O)c12", "target": "CASP3", "assay": "enzyme activity, inhibitor, fluorescence", "Ki": "68.7 µM"}
{"Compound": "CC1Cc2ccccc2N1C(=O)NCCCCN(C)[C@@H]1Cc2cccc3[nH]c(=O)n(c23)C1 (mixture of isomers)", "target": "DRD3", "assay": "ligand displacement, radioligand", "conditions": "cell membranes", "Ki": "0.139 µM"}
{"Compound": "CCCC[C@H](NC(=O)[C@H](C)c1c(C)[nH]c2ccc(O)cc12)c1ncc(-c2cc3ccccc3nc2OC)[nH]1", "target": "Prostaglandin F2-alpha receptor (PTGFR, Homo sapiens, UniProt P43088)", "assay": "cell-free assay", "Ki": "8.98 µM"}
